Experimental data published in ChEMBL document CHEMBL4613269, “2-((4-Arylpiperazin-1-yl)methyl)benzonitrile Derivatives as Orally Available Inhibitors of Hepatitis C Virus with a Novel Mechanism of Action” (J Med Chem, 2020).
Activity calls are given as the source filed them. The calls are words filed in the database; no cut-off is given here.

Tests used:
[1] = test system: Coxsackievirus B3; assay: Antiviral activity against Coxsackievirus B3 infected in Vero cells assessed as reduction in virus-induced cytopathic effect incubated for 48 hrs by Reed-Muench method; format: functional, organism-based; settings: Enterovirus B
[2] = Half life in Sprague-Dawley rat at 5 mg/kg, iv measured after 0.08 to 72 hrs post dose by LC-MS/MS analysis; format: ADME, organism-based; settings: in vivo
How it was run: (§1)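 Single dose to fasted (12 h) animals: oral gavage 15 mg/kg as suspension in 0.5% CMC-Na, or iv 5 mg/kg dissolved in citric acid buffer pH 5.0 with 2.5% DMSO. Jugular vein blood on heparin at 0.08 (iv only) to 72 h. Plasma assayed by LC-MS/MS; parameters from noncompartmental analysis.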

[3] = test system: Hepatitis C virus; assay: Antiviral activity against HCV expressing NS5B S282T mutant by qRT-PCR analysis based by Reed-Muench method; format: functional, organism-based, Hepacivirus hominis
How it was run: (§2)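 Huh7.5 cells seeded at 3×10^4/cm², infected 24 h later with wild-type or mutant HCV stock while compound or solvent was added at the same time. Intracellular HCV RNA measured by qRT-PCR at 72 h, normalised to GAPDH, 2^-ΔCT method. EC50 by Reed & Muench from eight-step 1:5 serial dilutions, triplicate wells.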

[4] = Oral bioavailability in Sprague-Dawley rat at 5 mg/kg measured after 0.08 to 72 hrs after dose by LC-MS/MS analysis; format: ADME, organism-based; settings: in vivo
[5] = Apparent Volume of distribution in beagle dog at 15 mg/kg, po measured after 0.08 to 72 hrs post dose by LC-MS/MS analysis; format: ADME, organism-based, Canis lupus familiaris; settings: in vivo; how it was run: as §1
[6] = Toxicity in Kunming mouse assessed as effect on body weight at 250 to 1000 mg/kg dosed via single oral gavage and measured on day 7 post treatment; format: organism-based; settings: in vivo
How it was run: (§3)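 Kunming mice, 4 groups of n = 6 (3 male, 3 female). Fasted from 12 h before to 1 h after dosing. Single oral gavage of 250, 500 or 1000 mg/kg suspended in 0.5% CMC-Na, or vehicle alone. Followed for 7 days: survival, body weight before and at day 7. Day-7 blood taken for AST, ALT, urea nitrogen and creatinine.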

[7] = test system: Hepatitis C virus; assay: Antiviral activity against HCV with glycoprotein E1 F291V mutant infected in human Huh7.5 cells assessed as reduction in viral RNA levels incubated for 72 hrs by qRT-PCR analysis; format: functional, organism-based, Hepacivirus hominis; how it was run: as §2
[8] = test system: Hepatitis C virus; assay: Antiviral activity against HCV genotype 1b pseudoparticle infected in human Huh7.5 cells assessed as reduction in viral replication; format: functional, organism-based; settings: Hepacivirus hominis; subtype 1b
How it was run: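 Genotype 1b or 2a HCV pseudoparticles made by co-transfecting HEK 293T cells with envelope and luciferase-reporter HIV plasmids; input standardized by luciferase. Huh7.5 cells co-incubated with compound and HCVpp for 4 h at 37°C, washed, then luciferase read at 72 h.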

[9] = Toxicity in Kunming mouse at 250 to 1000 mg/kg dosed via single oral gavage and measured on day 7 post treatment; format: organism-based; settings: in vivo; how it was run: as §3
[10] = Cmax in beagle dog at 15 mg/kg, po measured after 0.08 to 72 hrs post dose by LC-MS/MS analysis; format: ADME, organism-based, Canis lupus familiaris; design: dose 15 mg/kg, route oral; settings: in vivo; how it was run: as §1
[11] = test system: Hepatitis C virus; assay: Resistance index, ratio of EC50 for antiviral activity against HCV with glycoprotein E1 F291V mutant infected in human Huh7.5 cells to EC50 for Antiviral activity against HCV with wild type glycoprotein E1 infected in human Huh7.5 cells; format: functional, Hepacivirus hominis
How it was run: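 Huh7.5 cells seeded at 3×10^4/cm² and incubated 24 h, then infected with wild-type or E1 F291V mutant HCV while simultaneously treated with compound in eight-step 1:5 serial dilutions, run in triplicate. Intracellular HCV RNA was read by qRT-PCR at 72 h (2^-ΔCT, normalized to GAPDH). EC50 by Reed & Muench; the index is mutant EC50 over wild-type EC50.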

[12] = test system: Hepatitis C virus; assay: Induction of HCV GS4.3 viral particles inactivation infected in human Huh7.5 cells assessed as reduction in viral protein levels at 1 uM pre-incubated with virus for 2 hrs before viral infection and measured after 72 hrs by Western blot assay; format: functional, organism-based; settings: Hepacivirus hominis
How it was run: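 Huh7.5 cells inoculated with HCV stock pre-treated 2 h with 1.0 μM compound, then diluted 20-fold (final 0.05 μM). Control stocks were treated with 0.05 μM or 1.0 μM. Intracellular proteins were extracted and analysed by western blot at 72 h, with HCV Core/actin ratio normalized to control.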

[13] = test system: Hepatitis C virus; assay: Antiviral activity against HCV GS4.3 infected in human Huh7.5 cells assessed as reduction in viral replication at 0.3125 to 5 uM simultaneously treated with viral infection for 4 hrs and measured after 72 hrs by In-Cell Western assay; format: functional, organism-based; settings: Hepacivirus hominis
How it was run: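 Huh7.5 cells infected with HCV while incubated with compound, either for 4 h across a concentration series or at 1.0 µM for varied times down to 15 min. Supernatant then replaced with fresh medium. Intracellular Core protein measured by In-Cell Western at 72 h.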

[14] = Drug level in Sprague-Dawley rat at 15 mg/kg, po measured after 72 hrs post dose by LC-MS/MS analysis; format: ADME, organism-based; settings: in vivo, read-out: Drug uptake; how it was run: as §1
[15] = Apparent Volume of distribution in Sprague-Dawley rat at 5 mg/kg, iv measured after 0.08 to 72 hrs post dose by LC-MS/MS analysis; format: ADME, organism-based; settings: in vivo, read-out: Vz; how it was run: as §1
[16] = Toxicity in Kunming mouse assessed as effect on ALT level at 250 to 1000 mg/kg dosed via single oral gavage and measured on day 7 post treatment; format: organism-based; settings: in vivo; how it was run: as §3
[17] = Half life in beagle dog at 5 mg/kg, iv measured after 0.08 to 72 hrs post dose by LC-MS/MS analysis; format: ADME, organism-based, Canis lupus familiaris; settings: in vivo
[18] = Toxicity in Kunming mouse assessed as effect on blood urea nitrogen level at 250 to 1000 mg/kg dosed via single oral gavage and measured on day 7 post treatment; format: organism-based; settings: in vivo; how it was run: as §3
[19] = Clearance in Sprague-Dawley rat at 15 mg/kg, po measured after 0.08 to 72 hrs post dose by LC-MS/MS analysis; format: ADME, organism-based; settings: in vivo; how it was run: as §1
[20] = Drug level in Sprague-Dawley rat at 5 mg/kg, iv measured after 24 hrs post dose by LC-MS/MS analysis; format: ADME, organism-based; settings: in vivo, read-out: Drug uptake; how it was run: as §1
[21] = Tmax in beagle dog at 15 mg/kg, po measured after 0.08 to 72 hrs post dose by LC-MS/MS analysis; format: ADME, organism-based, Canis lupus familiaris; settings: in vivo
[22] = Apparent Volume of distribution in Sprague-Dawley rat at 15 mg/kg, po measured after 0.08 to 72 hrs post dose by LC-MS/MS analysis; format: ADME, organism-based; settings: in vivo; how it was run: as §1
[23] = Cytotoxicity in African green monkey Vero E6 cells assessed as reduction in cell viability; format: cell-based, Vero C1008; settings: chlorocebus sabaeus
[24] = test system: Hepatitis C virus; assay: Antiviral activity against wild type HCV by qRT-PCR analysis based by Reed-Muench method; format: functional, organism-based, Hepacivirus hominis
How it was run: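 Huh7.5 cells seeded 24 h, then infected with wild-type (or mutant) HCV with compound added at the same time. Incubated 72 h. Intracellular HCV RNA measured by qRT-PCR, 2^-ΔCt method, normalized to GAPDH. Eight-step 1:5 serial dilutions in triplicate; EC50 by Reed & Muench; three independent experiments.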

[25] = Clearance in beagle dog at 5 mg/kg, iv measured after 0.08 to 72 hrs post dose by LC-MS/MS analysis; format: ADME, organism-based, Canis lupus familiaris; settings: in vivo; how it was run: as §1
[26] = Cytotoxicity in African green monkey Vero cells assessed as reduction in cell viability; format: cell-based; settings: chlorocebus sabaeus

Work on `CN(C)CCN(C)c1ccc(C#N)c(CN2CCN(c3ccc(Cl)cc3)CC2)c1` yielded an EC50 [1] of 7.41 µM, a half-life [2] of 14.3 h and an EC50 [3] of 0.0044 µM. The bioavailability [4] was 39%, the Vz [5] was 238.11697 L/kg and the Activity [6] was “Non-Toxic”. The EC50 [7] was 0.12 µM, the Activity [8] was “Dose-dependent effect” and the MTD at 7 day [9] was greater than 1000 mg/kg. The Cmax [10] was 94.5 ng/mL, the “Ratio EC50” value [11] was 20 and the Activity [12] was “inactive”. The Activity [13] was “Dose-dependent effect”, the concentration at 72 h [14] was 13.7 ng/mL and the Vd [15] was 20.1 L/kg. The Activity [16] was “Non-Toxic”, the half-life [17] was 7.28 h and the Activity [18] was “Non-Toxic”. It also gave a CL/F [19] of 37.4 mL/min/kg, a concentration at 24 h [20] of 77 ng/mL and a Tmax [21] of 3 h. It also gave a Vz [22] of 34.83407 L/kg, a CC50 [23] of 18.4 µM and an EC50 [24] of 0.003 µM. It also gave a clearance [25] of 79.2 mL/min/kg and a CC50 [26] of 22.2 µM.
